Source: ChEMBL document CHEMBL4033786, “Discovery of Novel 1-Cyclopentenyl-3-phenylureas as Selective, Brain Penetrant, and Orally Bioavailable CXCR2 Antagonists” (J Med Chem, 2018)
Values after ≈ are worked out from the molar mass of the structure shown.

How the values were obtained:
[1] = Solubility of compound in fasted state simulated intestinal fluid measured after 4 hrs; assay type: physicochemical
Procedure, shortened: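 Solubility in FaSSIF, read after 4 h incubation.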

[2] = Passive permeability in MDCK2-MDR1 cells transduced with BacMam2-BCRP at 3 uM after 90 mins by Transwell assay; assay type: ADME, cell-based, Canis lupus familiaris, MDCK-MDR1; conditions: dog; read-out: permeability
Procedure, shortened: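 MDCKII-MDR1 cells transduced with BacMam2-BCRP and grown in Transwells. Compound at 3 μM, in duplicate, was incubated 90 min A→B (and B→A) with and without GF120918 (5 μM, dual P-gp/BCRP inhibitor). Passive permeability (Pexact, nm/s) was calculated by an equation from earlier work. The permeability ratio is A→B permeability with GF120918 over A→B permeability without it.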

[3] = Efflux ratio of passive permeability in MDCK2-MDR1 cells transduced with BacMam2-BCRP at 3 uM after 90 mins by Transwell assay; assay type: ADME, cell-based, Canis lupus familiaris, MDCK-MDR1; conditions: dog
Procedure, shortened: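 MDCKII-MDR1 cells transduced with BacMam2-BCRP in Transwells. Compound at 3 μM was measured in duplicate, A→B and B→A, after 90 min, with and without 5 μM GF120918. ER = B→A/A→B permeability without inhibitor. System qualified with amprenavir and dantrolene ERs.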

[4] = target: T1, C-X-C chemokine receptor type 2 (Homo sapiens, UniProt P25025); assay: Antagonist activity at CXCR2 in human whole blood assessed as inhibition of GROalpha-stimulated CD11b upregulation preincubated for 15 mins followed by GROalpha stimulation measured after 15 mins by FITC-staining based FACS analysis
T1 sequence (P25025 whole entry): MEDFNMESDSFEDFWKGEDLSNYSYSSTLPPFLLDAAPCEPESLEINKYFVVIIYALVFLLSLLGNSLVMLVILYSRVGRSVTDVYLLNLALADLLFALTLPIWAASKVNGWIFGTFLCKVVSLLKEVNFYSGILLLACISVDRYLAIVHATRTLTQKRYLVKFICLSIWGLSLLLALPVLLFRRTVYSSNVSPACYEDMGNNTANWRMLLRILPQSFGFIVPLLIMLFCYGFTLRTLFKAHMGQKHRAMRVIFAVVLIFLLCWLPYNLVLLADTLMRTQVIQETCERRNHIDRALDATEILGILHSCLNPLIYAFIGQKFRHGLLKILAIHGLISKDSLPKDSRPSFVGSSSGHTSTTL

[5] = target: T1, C-X-C chemokine receptor type 2; assay: Antagonist activity at TEV protease cleavage site linked GAL4-VP16-fused recombinant human CXCR2 expressed in cells assessed as inhibition of […] human CXCL1-stimulated beta-arrestin recruitment by CCF4-AM-fluorescence based FRET assay; assay type: cell-based; conditions: read-out: pIC50 (converted)
Procedure, shortened: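 Stable cell line expressing recombinant human CXCR2 linked to a TEV site and Gal4-VP16. Cells were starved 24 h at 37 °C, 5% CO2, then resuspended at ~200,000 cells/mL. They were given compound in DMSO (concentration-response), stimulated with 80 nM hCXCL1 and incubated overnight at 37 °C. CCF4-AM substrate was then added for 2 h at RT in the dark.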

Row | solubility at 4 h [1] [µg/mL] | Papp at 1.5 h, 3 µM [2] [×10⁻⁶ cm/s] | efflux ratio at 1.5 h, 3 µM [3] | IC50 [4] [nM] | IC50 [5] [nM] | Compound
1 | 3.3 (≈ 7.62 µM) | 32.3 | 6.2 | 63.1 | 0.2 | CC1=CCC[C@H]1NC(=O)Nc1ccc(Cl)c(S(=O)(=O)C2(F)CCOCC2)c1O
2 |  |  |  |  | 0.251 | CC(C)(CCO)S(=O)(=O)c1c(Cl)ccc(NC(=O)N[C@@H]2CCC=C2Cl)c1O
3 | 128 (≈ 293 µM) | 26.6 | 12.6 | 631 | 2 | CC1=CCC[C@H]1NC(=O)Nc1ccc(Cl)c(S(=O)(=O)C(F)(F)CN(C)C)c1O
4 |  |  |  |  | 39.8 | CC(C)S(=O)(=O)c1c(Cl)ccc(NC(=O)NC2CCCC23CC3)c1O (racemic)
5 |  |  |  |  | 316 | O=C(Nc1ccc(Cl)c(S(=O)(=O)C2COC2)c1O)N[C@@H]1CCC=C1Cl
6 |  |  |  |  | 3.98 | CC(C)(CO)S(=O)(=O)c1c(Cl)ccc(NC(=O)N[C@@H]2CCC=C2Cl)c1O
7 |  |  |  |  | 6.31 | CC(C)S(=O)(=O)c1c(Cl)ccc(NC(=O)NC2C=CCC2)c1O (racemic)
8 |  |  |  |  | 1580 | COC1CCCCC1NC(=O)Nc1ccc(Cl)c(S(=O)(=O)C(C)C)c1O (racemic)
9 |  |  | > 12 |  |  | CC(C)CN(C[C@@H](O)[C@H](Cc1ccccc1)NC(=O)O[C@H]1CCOC1)S(=O)(=O)c1ccc(N)cc1
10 |  |  |  |  | 63.1 | CCC1CCCC1NC(=O)Nc1ccc(Cl)c(S(=O)(=O)C(C)C)c1O (racemic)
11 |  |  |  |  | 2510 | O=C(Nc1ccc(Cl)c(S(=O)(=O)C2COC2)c1O)N[C@H]1CCC=C1Cl
12 |  |  |  |  | 0.501 | O=C(Nc1ccc(Cl)c(S(=O)(=O)C2(F)CCOCC2)c1O)N[C@@H]1CCC=C1Cl
13 |  |  | > 5 |  |  | O=C1CN(/N=C/c2ccc(-c3ccc([N+](=O)[O-])cc3)o2)C(O)=N1 [DANTROLENE]
14 | 7 (≈ 16.3 µM) | 29.6 | 3.2 |  | 0.251 | CC1=CCC[C@H]1NC(=O)Nc1ccc(Cl)c(S(=O)(=O)C(C)(C)C2COC2)c1O
15 |  |  |  |  | 158 | CC(C)S(=O)(=O)c1c(Cl)ccc(NC(=O)NC2CCCC2(C)C)c1O (racemic)
16 |  |  |  |  | 1.58 | CC1=C(F)CCC1NC(=O)Nc1ccc(Cl)c(S(=O)(=O)C(C)C)c1O (racemic)
17 |  |  |  |  | 3.16 | CC1=C(Cl)CCC1NC(=O)Nc1ccc(Cl)c(S(=O)(=O)C(C)C)c1O (racemic)
18 | 491 (≈ 1050 µM) | 32 | 3.3 | 501 | 0.398 | CC1=CCC[C@H]1NC(=O)Nc1ccc(Cl)c(S(=O)(=O)C2CCN(C3CCC3)CC2)c1O
19 |  |  |  |  | 251 | CO[C@@H]1CCC[C@H]1NC(=O)Nc1ccc(Cl)c(S(=O)(=O)C(C)C)c1O (racemic)

Row | solubility at 4 h [1] [µg/mL] | Papp at 1.5 h, 3 µM [2] [×10⁻⁶ cm/s] | efflux ratio at 1.5 h, 3 µM [3] | IC50 [4] [nM] | IC50 [5] [nM] | Compound
20 | 15.1 (≈ 36.4 µM) | 7.2 | 26.8 |  | 0.251 | CC1=CCC[C@H]1NC(=O)Nc1ccc(Cl)c(S(=O)(=O)[C@@H]2CC[C@@H](O)C2)c1O
21 |  |  |  |  | 1260 | CC(C)S(=O)(=O)c1c(Cl)ccc(NC(=O)NC2CCOCC2)c1O
22 | 395 (≈ 920 µM) |  |  |  | 126 | CC1=CCC[C@H]1NC(=O)Nc1ccc(Cl)c(S(=O)(=O)C(C)(C)CN(C)C)c1O
23 | 39 (≈ 93.1 µM) | 28.1 | 7 |  | 0.794 | CC1=CCC[C@H]1NC(=O)Nc1ccc(Cl)c(S(=O)(=O)C2(F)CCOC2)c1O (stereo not given in full)
24 |  |  |  |  | 1 | CC(C)S(=O)(=O)c1c(Cl)ccc(NC(=O)NC2CCC=C2Cl)c1O (racemic)
25 |  |  |  |  | 0.398 | CC1=CCCC1NC(=O)Nc1ccc(Cl)c(S(=O)(=O)C(C)C)c1O (racemic)
26 |  |  |  |  | > 10000 | CC(C)S(=O)(=O)c1c(Cl)ccc(NC(=O)NC2CCN(C)CC2)c1O
27 | 139 (≈ 289 µM) |  |  |  | 3.98 | CC1=CCC[C@H]1NC(=O)Nc1ccc(Cl)c(S(=O)(=O)C2(C)CCN(C3CCC3)CC2)c1O
28 |  |  |  |  | 25.1 | CC(C)S(=O)(=O)c1c(Cl)ccc(NC(=O)NC2CCC=C2C(F)(F)F)c1O (racemic)
29 |  |  |  |  | 10 | CC(C)S(=O)(=O)c1c(Cl)ccc(NC(=O)NC2CCCC2)c1O
30 |  |  |  |  | 10 | CC(C)S(=O)(=O)c1c(Cl)ccc(NC(=O)NC2C=CCCC2)c1O (racemic)
31 | 16 (≈ 36.1 µM) | 32.4 | 3.2 | 398 | 0.316 | CCC1(S(=O)(=O)c2c(Cl)ccc(NC(=O)N[C@@H]3CCC=C3C)c2O)CCOCC1
32 |  |  |  |  | 10 | CC(C)S(=O)(=O)c1c(Cl)ccc(NC(=O)NC2CCCC=C2Cl)c1O (racemic)
33 | 6.1 (≈ 14.2 µM) | 53.2 | 3.4 | 200 | 0.501 | CC1=CCC[C@H]1NC(=O)Nc1ccc(Cl)c(S(=O)(=O)C2(C)CCOCC2)c1O
34 |  |  |  |  | 25.1 | CC(C)S(=O)(=O)c1c(Cl)ccc(NC(=O)NC2CCC3CC32)c1O (stereo not given)
35 |  |  |  |  | 501 | CC(C)(CO)S(=O)(=O)c1c(Cl)ccc(NC(=O)N[C@H]2CCC=C2Cl)c1O
36 |  |  |  |  | > 10000 | CC(C)S(=O)(=O)c1c(Cl)ccc(NC(=O)NC2CCN(C)C2)c1O (racemic)
37 |  |  |  |  | 10 | CC1CCCC1NC(=O)Nc1ccc(Cl)c(S(=O)(=O)C(C)C)c1O (racemic)
38 |  |  |  |  | 50.1 | CC(C)S(=O)(=O)c1c(Cl)ccc(NC(=O)NC2CCCCC2)c1O

Row | solubility at 4 h [1] [µg/mL] | Papp at 1.5 h, 3 µM [2] [×10⁻⁶ cm/s] | efflux ratio at 1.5 h, 3 µM [3] | IC50 [4] [nM] | IC50 [5] [nM] | Compound
39 | 1.4 (≈ 3.06 µM) | 30.3 | 3.9 | 398 | 0.501 | CC1=CCC[C@H]1NC(=O)Nc1ccc(Cl)c(S(=O)(=O)C(C)(C)C2CCOCC2)c1O
40 |  |  |  |  | 316 | CC1CCCCC1NC(=O)Nc1ccc(Cl)c(S(=O)(=O)C(C)C)c1O (racemic)
41 |  |  |  |  | 631 | CC(C)S(=O)(=O)c1c(Cl)ccc(NC(=O)NC2CCCOC2)c1O (racemic)
42 |  |  |  |  | 100 | O=C(Nc1ccc(Cl)c(S(=O)(=O)C2(F)CCOCC2)c1O)N[C@H]1CCC=C1Cl
43 | 4.1 (≈ 9.56 µM) | 26.7 | 3.4 | 200 | 2 | CC1=CCC[C@H]1NC(=O)Nc1ccc(Cl)c(S(=O)(=O)C2(C)CCCOC2)c1O (stereo not given in full)
44 |  |  |  |  | 316 | CC1=CCC[C@H]1NC(=O)Nc1ccc(Cl)c(S(=O)(=O)C2CCN(CC(F)(F)F)CC2)c1O
45 | 127 (≈ 297 µM) | 12.4 | 25.5 |  | 1 | CC1=CCC[C@H]1NC(=O)Nc1ccc(Cl)c(S(=O)(=O)C2CC3(COC3)C2)c1O
46 |  |  |  |  | 200 | CC1CCC(NC(=O)Nc2ccc(Cl)c(S(=O)(=O)C(C)C)c2O)C1 (racemic)
47 |  |  |  |  | 0.398 | CC(C)S(=O)(=O)c1c(Cl)ccc(NC(=O)Nc2cccc(F)c2Cl)c1O
48 | 26.7 (≈ 57.9 µM) | 33.7 | 10.8 |  | 31.6 | CC1=CCC[C@H]1NC(=O)Nc1ccc(Cl)c(S(=O)(=O)C2(CCF)CCOCC2)c1O
49 | 14.9 (≈ 33.3 µM) | 21.8 | 18.7 | 251 | 1.26 | CC1=CCC[C@H]1NC(=O)Nc1ccc(Cl)c(S(=O)(=O)C2(CF)CCOCC2)c1O
50 | 59 (≈ 123 µM) | 17.7 | 9.4 |  | 2.51 | CC1=CCC[C@H]1NC(=O)Nc1ccc(Cl)c(S(=O)(=O)C2CCN(CC(F)F)CC2)c1O
51 |  |  |  |  | 12.6 | CC1=CCCCC1NC(=O)Nc1ccc(Cl)c(S(=O)(=O)C(C)C)c1O (racemic)
52 | 13.7 (≈ 33 µM) | 26.3 | 9.6 | 251 | 1.58 | CC1=CCC[C@H]1NC(=O)Nc1ccc(Cl)c(S(=O)(=O)C2CCCOC2)c1O (stereo not given in full)
53 |  |  |  |  | 10 | CC(C)S(=O)(=O)c1c(Cl)ccc(NC(=O)NC2CCC=C2F)c1O (racemic)
54 | 72 (≈ 179 µM) | 28.2 | 3.2 | 398 | 1.26 | COCC(C)S(=O)(=O)c1c(Cl)ccc(NC(=O)N[C@@H]2CCC=C2C)c1O (stereo not given in full)
55 |  |  |  |  | 79.4 | CC(C)(CCO)S(=O)(=O)c1c(Cl)ccc(NC(=O)N[C@H]2CCC=C2Cl)c1O
56 | 33.2 (≈ 80 µM) | 31.8 | 3.8 | 126 | 1.26 | CC1=CCC[C@H]1NC(=O)Nc1ccc(Cl)c(S(=O)(=O)C2(C)CCOC2)c1O (stereo not given in full)

Row | Compound | solubility at 4 h [1] [µg/mL] | Papp at 1.5 h, 3 µM [2] [×10⁻⁶ cm/s] | efflux ratio at 1.5 h, 3 µM [3] | IC50 [4] [nM] | IC50 [5] [nM]
57 | CC1=CCC[C@H]1NC(=O)Nc1ccc(Cl)c(S(=O)(=O)C2CCN(CCF)CC2)c1O | 288 (≈ 625 µM) | 21.2 | 7.3 | 200 | 0.631
